Hep lipid drop: hepatic lipid droplet formation modulation | inhibition, % at 6.5 µM | AML12 mouse hepatocytes, oleate lipid droplets, BODIPY imaging | AID 1656 | 0.4% of 240,000 active;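 active = lipid droplet intensity inhibited by at least 50%, with more than 500 cells counted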
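Test system: AML12 hepatocytes (mouse); reagent: oleate loading, 100 µM; dosing: one dose, 6.5 µM compound; incubation: overnight exposure; signal: fluorescence imaging, 20x objective, two fields per well; read-out basis: % inhibition of corrected integrated BODIPY droplet signal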
PHOSPHO1 block: blocks human PHOSPHO1 phosphatase activity; 1.1% of 290,000 active; AID 1565; inhibition, % at 13.3 µM; recombinant PHOSPHO1, absorbance phosphatase assay; Q8TCT1; in the data active = inhibition above about 60%
CHT allo act: allosteric activators of human choline transporter CHT; Q9GZV3; CHT-expressing cells, membrane potential dye, choline EC20; active compounds read high; LV-AA mutant CHT in HEK293 cells; B-score at 10 µM; 0.49% of 310,000 active; AID 488977;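 active = initial fluorescence not abnormally high and integrated response B-score, plate-corrected, over 3 SD above library mean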
Target sequence (Q9GZV3 whole entry, looked up): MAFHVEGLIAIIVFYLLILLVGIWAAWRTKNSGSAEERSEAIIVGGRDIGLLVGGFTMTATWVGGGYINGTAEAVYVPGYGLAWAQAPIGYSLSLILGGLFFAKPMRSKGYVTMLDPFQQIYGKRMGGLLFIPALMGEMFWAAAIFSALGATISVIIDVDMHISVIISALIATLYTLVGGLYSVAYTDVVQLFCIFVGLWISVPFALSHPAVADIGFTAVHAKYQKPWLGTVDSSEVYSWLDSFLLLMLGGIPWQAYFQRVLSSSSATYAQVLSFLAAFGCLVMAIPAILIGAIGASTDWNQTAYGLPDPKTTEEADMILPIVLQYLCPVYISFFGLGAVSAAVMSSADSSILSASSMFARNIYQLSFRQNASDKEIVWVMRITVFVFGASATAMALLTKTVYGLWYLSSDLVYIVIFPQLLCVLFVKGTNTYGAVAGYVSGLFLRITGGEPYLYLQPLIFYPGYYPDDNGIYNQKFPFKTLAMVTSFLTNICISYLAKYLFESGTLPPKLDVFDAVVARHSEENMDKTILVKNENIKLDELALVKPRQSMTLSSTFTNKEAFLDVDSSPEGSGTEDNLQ
HSF1 inhib: HSF1 inhibition | NIH3T3-HGL HSE-luciferase, MG132-induced, luminescence 8 h; active compounds read low | activity change, negative = inhibition, % at 7.5 µM (by protocol) | 0.77% of 300,000 active;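 active = more than half of replicate wells show activity change below -50%, luminescence cut by over half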;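 note: luciferase reports HSF-1 transcriptional activity via heat shock element; 0% = median of DMSO wells and -100% = zero luminescence signal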
HSF1 activator: increases HSF-1 driven luciferase reporter signal. NIH3T3-HGL HSF-1 luciferase reporter, MG132, 8 h; 100% = twice DMSO control signal. activation, % at 9 µM. 1.7% of 300,000 active;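 active = mean replicate activation of at least 50% with a set share of replicates each reaching 50%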;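 note: 0% = median of the neutral control wells and 100% = twice that signal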
CHT inh: inhibits the human high affinity choline transporter. Q9GZV3. CHT-expressing cells, membrane potential dye, choline response; active compounds read low. B-score at 10 µM. 0.86% of 310,000 active;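 active = B-score over 3 SD under the library average, and starting fluorescence ratio not unusually high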;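 note: choline stimulus applied at its EC90 after an EC20 pre-addition; B-score computed on integrated fluorescence ratio after choline addition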
Starred values were filed as active, the others as inactive; i = inactive; · = not tested or not shown. Shown are actives, neighbours in structure and some others; about 4.9% of the full set was active somewhere.

SMILES	Hep lipid drop	PHOSPHO1 block	CHT allo act	HSF1 inhib	HSF1 activator	CHT inh
O=C(CN1C(=O)S/C(=C\C=C\c2ccccc2)C1=O)Nc1ccc(O)cc1	-12.2	1.5	i	37.3	58.8*	i
Cc1ccccc1NC(=O)CSc1nc2c(c(=O)n(C)c(=O)n2C)n1C	-1.1	35.0	i	-2.3	-5.1	i
CCN1CCN(CC(=O)Nc2cccc(C)c2C)C(=O)C1=O	·	-5.3	i	-4.4	-3.2	i
CC(C)COC(=O)Cc1c(O)c2ccccc2[nH]c1=O	·	-17.5	i	2.3	-1.6	i
CCc1nnc(NS(=O)(=O)c2ccc(NC(=S)NC(=O)/C=C/c3ccccc3)cc2)s1	-3.0	-7.9	i	19.0	24.8	i
CCOC(=O)/C(C#N)=C\c1cc(C)n(-c2ccccc2)c1C	·	4.4	i	-62.8*	-68.7	i
CC(=O)Nc1ccc(NC(=O)C(C)OC(=O)c2cccc(S(=O)(=O)N3CCCC3)c2)cc1 (configuration not stated)	·	·	i	-3.7	-9.9	i
CCOc1ccc(C(=O)/C=C/c2ccc(OC)c(OC)c2)cc1	-1.9	34.9	i	9.5	25.6	i
COc1cc(Cl)ccc1OCc1cc(C(=O)NC(C)Cc2cnccn2)no1 (configuration not stated)	-26.8	-10.1	i	37.9	59.1*	i
COc1cccc(CCN2CCC(CNS(=O)(=O)c3cc(-c4cc(C)no4)ccc3OC)CC2)c1	-6.3	27.3	i	4.0	-5.2	i
OCC1(CCCc2ccccc2)CCN(C2CCSCC2)CC1	-13.7	2.3	i	23.0	73.8*	i
CC(C)(C)c1ccc2c(c1)OC(C(=O)N/N=C\c1ccncc1)CO2 (configuration not stated)	1.0	28.1	i	2.5	-2.3	i
CN(C)c1ccc(NC(=O)CSc2nc(N)c(C(=O)Nc3ccc(N(C)C)cc3)s2)cc1	·	1.6	i	21.1	6.5	i
Cc1[nH]n(-c2ccccc2)c(=O)c1C(C[N+](=O)[O-])c1ccc(Cl)cc1 (configuration not stated)	3.2	-4.0	i	110.7	132.7*	i
O=C(CCCCn1c(=O)[nH]c2ccccc2c1=O)NC1CCN(Cc2ccccc2)CC1	·	63.0*	i	-1.9	22.8	i
COC(=O)c1ccccc1NC(=O)COc1ccc(S(=O)(=O)NC(C)C)cc1	-8.3	24.9	i	4.2	1.8	i
CCn1nc(NS(=O)(=O)c2ccc([N+](=O)[O-])cc2)c2cc3ccccc3nc21	-4.0	54.1	i	-0.4	23.2	i
Cc1cccc(NC(=O)C2CC(=O)n3cnnc3S2)c1 (configuration not stated)	-3.0	95.4*	i	-9.5	-13.2	i
COc1ccc(-c2n[nH]c(=S)n2-c2ccc(C)cc2)cc1	3.0	6.5	i	-0.3	-4.4	i
CCOC(=O)CN1CCC(c2cc(-c3ccc(Cl)cc3)n[nH]2)CC1	-9.7	35.1	i	8.5	51.7*	i
Cc1ccc2oc(/N=C(\N)NC(=O)C(C)(C)C)nc2c1	-3.5	40.9	i	-90.9*	-92.6	i
CCc1ccc(S(=O)(=O)/N=C2\C=C(NS(=O)(=O)c3ccccc3)C(=O)c3ccccc32)cc1	11.0	36.0	·	2.7	12.5	·
Cc1cccc(N2CCN(C(=O)CSCc3c(C)noc3C)CC2)c1C	·	-2.9	i	8.7	53.7*	i
O=C(Nc1nc(-c2cc3ccccc3oc2=O)cs1)c1ccc(Br)o1	-1.0	39.6	i	31.6	65.7*	i
CCCOCc1ccc(O)c2ncccc12	-1.4	21.9	i	-42.5	-48.5	i
SMILES	Hep lipid drop	PHOSPHO1 block	CHT allo act	HSF1 inhib	HSF1 activator	CHT inh
CCOCCCNC(=S)Nc1ccc(S(N)(=O)=O)cc1	12.6	87.9*	i	-4.8	-7.5	i
O=C(O)c1ccc(Nc2nc(-c3cc4ccccc4oc3=O)cs2)cc1O	2.9	-85.2	·	22.4	65.0*	·
Cc1cc(C(=O)CSc2nnc(Nc3ccccc3F)s2)c(C)n1CC1CCCO1 (configuration not stated)	·	93.5*	·	-0.9	22.3	·
CCOC(=O)C(NC(=O)c1cccc(Cl)c1)(OCc1ccc(F)cc1)C(F)(F)F (configuration not stated)	64.1*	16.3	i	-11.1	0.7	i
COCCCn1c(=O)c2sccc2n(Cc2ccc(C)cc2)c1=O	-7.8	·	i	-1.4	20.8	i
CC(=O)c1cccc(NC(=O)CN2CCN(Cc3ccccc3)CC2)c1	-0.7	39.0	i	-2.1	-14.5	i
CCCOc1ccc(Cc2nn3c(=O)/c(=C/c4ccco4)sc3nc2=O)cc1	·	-68.6	i	-3.3	2.3	i
CCOc1ccc(OCC)c(S(=O)(=O)NCc2ccccc2)c1	-6.5	·	i	1.2	12.5	i
CC(=O)Nc1ccc(S(=O)(=O)NNC(=O)COc2ccc(C)cc2)cc1	3.3	-8.9	i	-6.2	-0.6	i
Cn1c2c(c(=O)c3ccccc31)CCC(C)(C)O2	-4.0	-7.4	i	-3.0	5.6	i
N/C(=N\OC(=O)COc1ccccc1)c1ccc(Cl)cc1	2.0	-1.4	i	-5.5	20.9	i
CC(=O)Nc1nnc(SCC(=O)c2ccc(F)cc2)s1	-2.2	-21.5	i	91.6	103.6*	i
Cc1ccc(S(=O)(=O)N2CCOCC2)cc1C(=O)NCc1ccco1	·	-14.6	i	9.6	39.7	i
COc1cccc(/C=C2\N=C(C3CCCCC3)OC2=O)c1OC	-16.7	-12.7	i	6.2	-4.5	i
COc1ccc(/C=C\C(=O)c2c(O)ccc3c(C)cc(=O)oc23)cc1OC	-4.0	-10.7	i	36.4	37.6	i
COc1ccc(C2CC(C)(c3ccc(OC)cc3)Nc3ccccc3N2)cc1 (configuration not stated)	-4.3	-4.4	i	37.8	58.1*	i
CSc1nc(-c2ccccc2)cc(C(F)(F)F)c1C#N	-2.9	4.4	i	-3.0	-13.5	i
O=c1oc(-c2ccccc2)cc(Cl)c1Cl	23.5	5.2	i	308.8	454.7*	i
CC(C)CNC(=S)NNC(=O)c1csc2ccccc12	13.1	88.1*	i	-22.9	-37.4	i
CCC1=[N+](C)CCn2c(C)ccc21	12.5	69.2*	i	-1.9	5.1	i
COc1ccc(NC(=O)CN2C(=O)COc3ccc(S(=O)(=O)N4CCCCCC4)cc32)cc1	-78.2	63.6*	i	-1.5	15.6	i
Cc1cc(C(=O)CSc2nnc(NCc3ccccc3)s2)c(C)n1C	·	91.1*	i	-21.8	-38.7	i
O=C1NC(=O)/C(=C\c2ccc(O)cc2O)S1	0.7	42.6	i	-3.1	16.9	i

Screening results (PubChem BioAssay)
